# Source: ChEMBL document CHEMBL4396869, “Design and Synthesis of Selective Phosphodiesterase 4D (PDE4D) Allosteric Inhibitors for the Treatment of Fragile X Syndrome and Other Brain Disorders” (J Med Chem, 2019)
# Active and inactive are the calls of the source. No cut-off for these calls is given here.
# Assays:
# [1] = Cmax in ICR mouse at 0.3 mg/kg, po; type: ADME, organism-based; parameters: dose 0.3 mg/kg, route oral; details: in vivo
# [2] = target: T1, 3',5'-cyclic-AMP phosphodiesterase 4A (Homo sapiens, UniProt P27815); assay: Inhibition of recombinant N-terminal GST tagged human PDE4A4B (2 to end residues) expressed in Sf9 cells using FAM-cAMP as substrate incubated for 60 mins by fluorescence assay; details: sf9, 1 h
# T1 sequence (P27815 whole entry): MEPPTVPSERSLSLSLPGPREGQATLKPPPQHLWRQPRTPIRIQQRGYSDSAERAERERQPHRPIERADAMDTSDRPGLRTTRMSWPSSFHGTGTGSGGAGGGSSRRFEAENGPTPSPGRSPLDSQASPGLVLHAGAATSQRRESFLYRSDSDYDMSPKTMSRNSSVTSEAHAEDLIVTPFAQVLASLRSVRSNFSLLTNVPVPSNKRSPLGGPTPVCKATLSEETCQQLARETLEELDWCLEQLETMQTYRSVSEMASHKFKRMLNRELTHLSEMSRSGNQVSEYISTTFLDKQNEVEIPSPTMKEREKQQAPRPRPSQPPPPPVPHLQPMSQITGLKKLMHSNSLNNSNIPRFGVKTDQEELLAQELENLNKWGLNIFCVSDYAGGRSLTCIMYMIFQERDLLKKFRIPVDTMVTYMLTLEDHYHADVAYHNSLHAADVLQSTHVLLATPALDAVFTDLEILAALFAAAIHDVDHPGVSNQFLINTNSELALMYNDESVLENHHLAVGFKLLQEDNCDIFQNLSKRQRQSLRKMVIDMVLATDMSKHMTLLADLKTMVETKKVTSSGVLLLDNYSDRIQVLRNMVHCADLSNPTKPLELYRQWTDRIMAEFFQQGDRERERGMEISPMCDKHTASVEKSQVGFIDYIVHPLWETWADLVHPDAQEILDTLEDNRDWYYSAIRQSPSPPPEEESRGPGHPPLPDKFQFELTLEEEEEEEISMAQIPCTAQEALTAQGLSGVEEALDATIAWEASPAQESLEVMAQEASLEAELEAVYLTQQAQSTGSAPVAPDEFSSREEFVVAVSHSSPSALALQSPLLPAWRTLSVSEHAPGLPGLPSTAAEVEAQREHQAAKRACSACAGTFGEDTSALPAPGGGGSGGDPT
# [3] = target: 3',5'-cyclic-AMP phosphodiesterase 7B (Homo sapiens, UniProt Q9NP56); assay: Inhibition of recombinant human N-terminal GST-tagged/C-terminal His-tagged PDE7B (109 to end residues) expressed in baculovirus infected Sf9 cells using FAM-cAMP as substrate incubated for 60 mins by fluorescence assay; details: sf9, 1 h
# [4] = Protein binding in mouse plasma; type: ADME, cell-free; details: read-out: PPB
# [5] = Toxicity in rat assessed as pulmonary effect up to 60 mg/kg, po; type: organism-based; details: in vivo
# [6] = target: 3',5'-cyclic-AMP phosphodiesterase 4D (Homo sapiens, UniProt Q08499); assay: Inhibition of recombinant human His6-tagged PDE4D2 expressed in baculovirus infected Sf9 insect cells using cAMP as substrate preincubated for 5 to 10 mins followed by substrate addition and measured for 10 mins by yeast myokinase/pyruvate kinase/lactate dehydrogenase-coupled fluorescence assay relative to control; details: sf9, 10 min
# [7] = Stability in rat liver microsomes assessed as parent compound remaining at 1 uM measured after 30 mins by LC-MS/MS analysis; type: ADME, Microsome; details: read-out: Stability
# How it was run: (§1)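 Liver microsome stability run by a contract lab using standard protocols. Parent compound remaining measured after 30 min incubation.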
# [8] = target: T2, 3',5'-cyclic-AMP phosphodiesterase 4B (Homo sapiens, UniProt Q07343); assay: Inhibition of recombinant N-terminal GST-tagged full length human PDE4B1 expressed in baculovirus infected Sf9 cells using FAM-cAMP as substrate incubated for 60 mins by fluorescence assay; details: sf9, 1 h
# T2 sequence (Q07343 whole entry, the tested form may be a part): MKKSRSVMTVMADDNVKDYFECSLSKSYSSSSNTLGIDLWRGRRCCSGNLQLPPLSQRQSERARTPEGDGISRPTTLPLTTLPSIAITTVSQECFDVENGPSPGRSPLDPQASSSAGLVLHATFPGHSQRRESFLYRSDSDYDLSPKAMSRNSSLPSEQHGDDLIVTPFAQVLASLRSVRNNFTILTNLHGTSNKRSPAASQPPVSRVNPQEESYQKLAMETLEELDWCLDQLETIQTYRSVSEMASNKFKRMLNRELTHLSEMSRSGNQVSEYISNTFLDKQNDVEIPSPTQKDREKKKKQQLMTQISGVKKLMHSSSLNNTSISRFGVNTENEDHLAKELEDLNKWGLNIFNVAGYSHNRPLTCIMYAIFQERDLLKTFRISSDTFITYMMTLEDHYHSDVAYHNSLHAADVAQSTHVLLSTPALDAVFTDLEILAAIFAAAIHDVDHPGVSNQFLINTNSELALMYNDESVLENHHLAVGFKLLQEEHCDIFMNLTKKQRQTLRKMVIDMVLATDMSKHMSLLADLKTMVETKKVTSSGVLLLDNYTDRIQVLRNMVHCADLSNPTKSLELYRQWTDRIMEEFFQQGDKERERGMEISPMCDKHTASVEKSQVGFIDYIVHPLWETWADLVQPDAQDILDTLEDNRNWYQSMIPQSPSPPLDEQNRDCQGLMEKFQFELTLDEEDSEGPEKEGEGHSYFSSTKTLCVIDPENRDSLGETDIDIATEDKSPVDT
# [9] = target: cGMP-inhibited 3',5'-cyclic phosphodiesterase 3A (Homo sapiens, UniProt Q14432); assay: Inhibition of recombinant human N-terminal His/GST-tagged PDE3A (669 to 1141 residues) expressed in baculovirus infected Sf9 insect cells using cAMP as substrate
# cGMP-inhibited 3',5'-cyclic phosphodiesterase 3A, sequence (Q14432 whole entry, the tested form may be a part): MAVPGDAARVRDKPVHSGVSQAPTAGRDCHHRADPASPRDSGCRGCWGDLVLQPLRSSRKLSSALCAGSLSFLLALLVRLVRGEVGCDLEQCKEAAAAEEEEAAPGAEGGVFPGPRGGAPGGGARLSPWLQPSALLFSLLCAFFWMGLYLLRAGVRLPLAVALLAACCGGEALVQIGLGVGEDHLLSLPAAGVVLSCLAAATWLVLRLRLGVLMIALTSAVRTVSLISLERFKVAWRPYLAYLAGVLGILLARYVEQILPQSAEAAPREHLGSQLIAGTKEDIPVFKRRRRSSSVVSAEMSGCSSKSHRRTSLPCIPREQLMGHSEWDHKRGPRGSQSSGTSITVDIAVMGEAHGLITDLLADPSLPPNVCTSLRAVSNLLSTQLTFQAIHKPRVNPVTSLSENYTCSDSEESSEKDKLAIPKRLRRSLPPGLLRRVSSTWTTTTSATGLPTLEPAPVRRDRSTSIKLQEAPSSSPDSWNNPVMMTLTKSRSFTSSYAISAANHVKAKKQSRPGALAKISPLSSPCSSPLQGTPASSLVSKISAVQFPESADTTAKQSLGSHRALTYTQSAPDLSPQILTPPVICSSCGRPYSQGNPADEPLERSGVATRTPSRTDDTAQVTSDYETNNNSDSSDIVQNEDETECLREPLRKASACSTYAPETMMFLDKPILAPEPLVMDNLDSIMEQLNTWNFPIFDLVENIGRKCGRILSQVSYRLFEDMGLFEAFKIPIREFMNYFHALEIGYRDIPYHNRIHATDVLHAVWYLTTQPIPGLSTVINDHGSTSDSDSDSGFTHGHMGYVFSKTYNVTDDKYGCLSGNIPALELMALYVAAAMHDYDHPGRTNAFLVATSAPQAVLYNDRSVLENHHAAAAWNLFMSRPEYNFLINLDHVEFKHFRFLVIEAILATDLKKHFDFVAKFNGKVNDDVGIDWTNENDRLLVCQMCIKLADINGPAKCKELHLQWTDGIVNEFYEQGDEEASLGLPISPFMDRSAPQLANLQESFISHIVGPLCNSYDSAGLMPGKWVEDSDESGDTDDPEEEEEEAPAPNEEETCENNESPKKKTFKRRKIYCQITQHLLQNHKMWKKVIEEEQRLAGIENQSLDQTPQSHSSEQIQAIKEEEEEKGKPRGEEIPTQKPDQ
# Mus musculus = assay: Memory enhancement effect in ICR mouse assessed as improvement in novel object discrimination at 0.3 to 30 mg/kg, po administered via gavage measured for 5 mins by open field test; type: functional, organism-based
# How it was run: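 Male ICR mice (25–30 g), dosed by oral gavage in 5% DMSO, 5% Solutol in PBS. Three phases in an open field box: 10 min habituation on day 1, 5 min training with identical objects on day 2, 5 min test with familiar and novel objects on day 3 (24 h delay). Exploration times recorded; discrimination index d2 = (b − a)/(a + b).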
# [10] = Oral bioavailability in dog; type: ADME, organism-based, Canis lupus familiaris; details: in vivo
# [11] = Protein binding in rat plasma; type: ADME, cell-free; details: read-out: PPB
# [12] = Stability in dog liver microsomes assessed as parent compound remaining at 1 uM measured after 30 mins by LC-MS/MS analysis; type: ADME, Canis lupus familiaris, Microsome; details: read-out: Stability; how it was run: as §1
# [13] = target: Dual 3',5'-cyclic-AMP and -GMP phosphodiesterase 11A (Homo sapiens, UniProt Q9HCR9); assay: Inhibition of recombinant human full length N-terminal GST-tagged PDE11A expressed in baculovirus infected Sf9 cells using FAM-cAMP as substrate incubated for 60 mins by fluorescence assay; details: sf9, 1 h
# Dual 3',5'-cyclic-AMP and -GMP phosphodiesterase 11A, sequence (Q9HCR9 whole entry): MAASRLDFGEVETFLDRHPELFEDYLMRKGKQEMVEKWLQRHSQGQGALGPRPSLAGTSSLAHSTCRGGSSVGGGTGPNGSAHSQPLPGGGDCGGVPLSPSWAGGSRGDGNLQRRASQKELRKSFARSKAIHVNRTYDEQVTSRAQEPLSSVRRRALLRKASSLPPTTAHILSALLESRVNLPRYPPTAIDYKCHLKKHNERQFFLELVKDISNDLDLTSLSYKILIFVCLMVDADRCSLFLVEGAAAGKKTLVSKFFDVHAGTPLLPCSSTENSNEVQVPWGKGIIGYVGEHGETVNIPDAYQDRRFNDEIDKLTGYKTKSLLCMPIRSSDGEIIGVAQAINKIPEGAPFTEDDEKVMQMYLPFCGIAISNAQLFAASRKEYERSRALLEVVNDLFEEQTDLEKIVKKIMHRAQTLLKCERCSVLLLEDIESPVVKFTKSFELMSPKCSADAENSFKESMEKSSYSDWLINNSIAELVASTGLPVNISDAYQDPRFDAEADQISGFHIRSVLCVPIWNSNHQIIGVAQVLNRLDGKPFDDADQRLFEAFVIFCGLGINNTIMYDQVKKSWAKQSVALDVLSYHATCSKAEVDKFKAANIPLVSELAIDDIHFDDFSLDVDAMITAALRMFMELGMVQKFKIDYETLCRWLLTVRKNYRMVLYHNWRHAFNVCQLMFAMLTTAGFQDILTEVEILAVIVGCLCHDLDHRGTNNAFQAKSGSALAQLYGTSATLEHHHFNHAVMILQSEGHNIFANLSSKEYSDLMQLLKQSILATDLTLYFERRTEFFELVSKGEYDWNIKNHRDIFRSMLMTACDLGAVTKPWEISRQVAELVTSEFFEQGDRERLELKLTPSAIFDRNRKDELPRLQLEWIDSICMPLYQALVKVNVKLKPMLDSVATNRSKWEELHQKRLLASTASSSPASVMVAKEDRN
# [14] = Toxicity in rat assessed as effect on CNS up to 60 mg/kg, po; type: organism-based; details: in vivo
# [15] = Vascular toxicity in rat during 28 days study by microscopic analysis; details: in vivo, 672 h
# [16] = Oral bioavailability in rat; type: ADME, organism-based; details: in vivo
# [17] = target: High affinity cGMP-specific 3',5'-cyclic phosphodiesterase 9A (Homo sapiens, UniProt O76083); assay: Inhibition of recombinant human full length N-terminal GST-tagged PDE9A2 expressed in baculovirus infected Sf9 cells using FAM-cGMP as substrate incubated for 60 mins by fluorescence assay; details: sf9, 1 h
# High affinity cGMP-specific 3',5'-cyclic phosphodiesterase 9A, sequence (O76083 whole entry): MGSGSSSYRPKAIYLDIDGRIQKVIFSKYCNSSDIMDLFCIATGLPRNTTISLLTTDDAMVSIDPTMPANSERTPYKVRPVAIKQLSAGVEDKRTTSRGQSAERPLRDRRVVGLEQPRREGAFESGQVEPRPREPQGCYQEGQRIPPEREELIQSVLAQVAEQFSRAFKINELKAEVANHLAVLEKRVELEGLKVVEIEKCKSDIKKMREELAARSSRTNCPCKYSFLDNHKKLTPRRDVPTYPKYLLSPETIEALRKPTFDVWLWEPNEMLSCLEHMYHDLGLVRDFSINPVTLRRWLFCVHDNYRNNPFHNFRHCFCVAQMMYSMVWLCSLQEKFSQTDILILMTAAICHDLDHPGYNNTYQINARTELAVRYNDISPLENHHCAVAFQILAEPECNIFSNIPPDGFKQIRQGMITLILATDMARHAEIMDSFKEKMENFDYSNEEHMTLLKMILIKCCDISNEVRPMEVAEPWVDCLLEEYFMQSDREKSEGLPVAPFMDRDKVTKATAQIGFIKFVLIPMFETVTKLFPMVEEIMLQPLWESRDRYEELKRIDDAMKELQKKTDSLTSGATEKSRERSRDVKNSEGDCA
# [18] = Inhibition of recombinant human His6-tagged PDE4D7 UCR1 S129D mutant expressed in baculovirus infected Sf9 insect cells using cAMP as substrate preincubated for 5 to 10 mins followed by substrate addition and measured for 10 mins in presence of BSA by yeast myokinase/pyruvate kinase/lactate dehydrogenase-coupled fluorescence assay
# [19] = target: T2, 3',5'-cyclic-AMP phosphodiesterase 4B; assay: Inhibition of recombinant human N-terminal GST-tagged PDE4B3 (2 to 721 residues) expressed in baculovirus infected Sf9 cells using FAM-cAMP as substrate incubated for 60 mins by fluorescence assay; details: sf9, 1 h
# [20] = Toxicity in dog assessed as weight loss at 100 mg/kg, po; type: organism-based, Canis lupus familiaris; details: in vivo
# [21] = Inhibition of recombinant human His6-tagged PDE4D UCR2 deletion mutant catalytic domain expressed in baculovirus infected Sf9 insect cells using cAMP as substrate preincubated for 5 to 10 mins followed by substrate addition and measured for 10 mins by yeast myokinase/pyruvate kinase/lactate dehydrogenase-coupled fluorescence assay relative to control
# [22] = Oral bioavailability in C57Bl6 mouse; type: ADME, organism-based; details: in vivo
# [23] = Permeability across apical to basal side in MDCK-MDR1 cells; type: ADME, cell-based, Canis lupus familiaris; details: dog
# How it was run: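 Cellular permeability in MDCK-MDR1 cells, apical-to-basal and basal-to-apical, run by a contract lab using standard protocols. Efflux ratio taken as B-A/A-B.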
# [24] = Cmax in ICR mouse at 30 mg/kg, po; details: in vivo
# [25] = Half life in C57Bl6 mouse; type: ADME; details: in vivo
# [26] = target: T2, 3',5'-cyclic-AMP phosphodiesterase 4B; assay: Inhibition of recombinant N-terminal GST-tagged/C-terminal His-tagged full length human PDE4B2 expressed in baculovirus infected Sf9 cells using FAM-cAMP as substrate incubated for 60 mins by fluorescence assay; details: sf9, 1 h
# Cytochrome P450 2D6 = Cytochrome P450 2D6 (Homo sapiens, UniProt P10635); assay: Inhibition of CYP2D6 (unknown origin) by fluorescence-based assay; type: ADME
# Cytochrome P450 2D6, sequence (P10635 whole entry): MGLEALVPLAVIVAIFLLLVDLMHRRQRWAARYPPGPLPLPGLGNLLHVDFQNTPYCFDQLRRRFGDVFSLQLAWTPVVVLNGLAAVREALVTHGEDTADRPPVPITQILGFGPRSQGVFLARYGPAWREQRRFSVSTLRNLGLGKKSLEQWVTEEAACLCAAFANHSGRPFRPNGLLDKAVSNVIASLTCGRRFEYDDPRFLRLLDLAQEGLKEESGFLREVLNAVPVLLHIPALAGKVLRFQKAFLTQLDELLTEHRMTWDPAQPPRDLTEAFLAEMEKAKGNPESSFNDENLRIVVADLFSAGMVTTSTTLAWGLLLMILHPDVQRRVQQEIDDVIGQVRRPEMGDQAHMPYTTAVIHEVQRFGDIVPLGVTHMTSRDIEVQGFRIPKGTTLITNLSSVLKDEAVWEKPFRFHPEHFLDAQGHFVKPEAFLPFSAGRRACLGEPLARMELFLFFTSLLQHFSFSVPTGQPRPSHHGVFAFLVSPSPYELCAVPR
# How it was run: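 CYP inhibition run with a fluorescent substrate by a contract laboratory under standard protocols; IC50 reported.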
# [27] = target: cGMP-specific 3',5'-cyclic phosphodiesterase (Homo sapiens, UniProt O76074); assay: Inhibition of recombinant human N-terminal GST-tagged PDE5A1 expressed in baculovirus infected Sf9 cells using FAM-cGMP as substrate incubated for 60 mins by fluorescence assay; details: sf9, 1 h
# [28] = target: T1, 3',5'-cyclic-AMP phosphodiesterase 4A; assay: Inhibition of recombinant N-terminal GST-tagged human PDE4A10 (2 to 825 residues) expressed in baculovirus infected Sf9 cells using FAM-cAMP as substrate incubated for 60 mins by fluorescence assay; details: sf9, 1 h
# [29] = target: cAMP and cAMP-inhibited cGMP 3',5'-cyclic phosphodiesterase 10A (Homo sapiens, UniProt Q9Y233); assay: Inhibition of recombinant human N-terminal GST-tagged PDE10A1 (2 to 789 residues) expressed in baculovirus infected Sf9 cells using FAM-cAMP as substrate incubated for 60 mins by fluorescence assay; details: sf9, 1 h
smiles,measurement,setting,value
O=C(O)Cc1ccc(Cc2cc(-c3cccc(Cl)c3)nc(C(F)(F)F)c2)cc1 [ZATOLMILAST],Cmax,[1],153 ng/mL
same,inhibition (INH),[2],Not Active
same,inhibition (INH),[3],Not Active
same,fraction unbound,[4],0.002 to 0.005
same,Activity,[5],Non-Toxic
same,inhibition (INH),[6],Not Active
same,"remaining at 0.5 h, 1 µM",[7],88 to 100%
same,inhibition (INH),[8],Not Active
same,inhibition (INH),[9],Not Active
same,Activity,Mus musculus,Active
same,bioavailability,[10],80 to 100%
same,fraction unbound,[11],0.002 to 0.005
same,"remaining at 0.5 h, 1 µM",[12],88 to 100%
same,inhibition (INH),[13],Not Active
same,Activity,[14],Non-Toxic
same,Activity,[15],Non-Toxic
same,bioavailability,[16],80 to 100%
same,inhibition (INH),[17],Not Active
same,inhibition,[18],Active
same,inhibition (INH),[19],Not Active
same,Activity,[20],Toxic
same,inhibition,[21],inactive
same,F,[22],82%
same,permeability,[23],53 ×10⁻⁶ cm/s
same,Cmax,[24],11475 ng/mL
same,half-life,[25],600 to 720 min
same,inhibition (INH),[26],Not Active
same,IC50,Cytochrome P450 2D6,> 100 µM
same,inhibition (INH),[27],Not Active
same,inhibition (INH),[28],Not Active
same,inhibition (INH),[29],Not Active
